The term apparent Kd denotes the concentration giving half-maximal binding under the conditions of the assay.

The values that follow come from the EternaBench riboswitch data.

The data set concerns MS2 coat protein. Kind of data set: apparent Kd, MS2 coat protein; higher = weaker binding; RNA-MaP array. The method, boiled down: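 Designs measured on fewer than 10 clusters were excluded from the data. The rest were RNAs transcribed from sequenced DNA templates on an Illumina sequencing chip and incubated at room temperature, with or without input ligand, with fluorescently labeled MS2 coat protein at 1.5 nM to 3 μM for 0.8–1.5 h at the lowest to 10–20 min at the highest concentrations. Apparent Kd is the median of the per-cluster binding-curve fits.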

[1] abbreviates: designed as: OFF switch for flavin mononucleotide, no ligand.
The mark [2] stands for this setting: ligand present: flavin mononucleotide, designed as: OFF switch for flavin mononucleotide.
Where [3] appears, read: designed as: ON switch for flavin mononucleotide, no ligand.
The mark [4] stands for this setting: ligand present: flavin mononucleotide, designed as: ON switch for flavin mononucleotide.
Setting [5] is: designed as: ON switch for tryptophan, no ligand.
Where [6] appears, read: ligand present: tryptophan, designed as: ON switch for tryptophan.
The mark [7] stands for this setting: designed as: ON switch for theophylline, no ligand.
[8] abbreviates: ligand present: theophylline, designed as: ON switch for theophylline.
The mark [9] stands for this setting: designed as: OFF switch for tryptophan, no ligand.
Setting [10] is: ligand present: tryptophan, designed as: OFF switch for tryptophan.

For “GUCUGGUCAGGAUAUUCGAGGUGUAACAUGAGGAUCACCCAUGUUUCUUAGCUAGAGGCCGAAGAAGGGACGGGUA”, the “apparent Kd” value is 11.4 nM under setting [1] and 10.1 nM under setting [2].

As for “CUUCUUCGUGCAGGAUAUAAGGGAACACGAUGACAUGAGGAUCACCCAUGUUCUAUAAGCAGGCUUUAGAAGGGCAUUUUGGAU”, the “apparent Kd” value under setting [3] was 27.1 nM and the “apparent Kd” value under setting [4] was found to be 20.1 nM.

As for “AGCUAUUUUUGGGAGGAUAUUAUGAGCAGUACAUGAGGAUCACCCAUGUUAGUAAUAUACAUUGGUAAGAAGGCCCAAUCAUAAGG”, the “apparent Kd” value runs as follows: under setting [3], 34.6 nM; under setting [4], 25.1 nM.

As for “ACACACAUGAGGAUCACCCAUGUCUAUAUACGAGGACCGGUACGGCCGCCACUCGUGAGAUCGCGAGAGACAGCUUUGGGCUAGU”, the “apparent Kd” value runs as follows: under setting [5], 14.6 nM; under setting [6], 19.2 nM.

Regarding “CACGAUCGUGAAGGAUAUCGACAUGAGGAUCACCCAUGUUACUCUUACAUCUAUGGUUCAAGUGCCGAGAAGGUCACAGAGGCA”, the “apparent Kd” value runs as follows: under setting [1], 13.8 nM; under setting [2], 18 nM.

For the sequence “UCGGUGUAAGAGAAGGAAGUGUUCGCAGGCCAAGGCUCAUUGGCUACAUGAGGAUCACCCAUGUCUUAGGAUAUCUGCGCUCCG”, the “apparent Kd” value reads like this: under setting [3], 45.6 nM; under setting [4], 16.7 nM.

Turning to “CACCUUCGUCAAGGAUAUGCGUAAUGUAUAAUCGCAGAAGGUGACGCGAUCUUCAUAACAUGAGGAUCACCCAUGUGGUGAACU”, the “apparent Kd” value runs as follows: under setting [1], 436 nM; under setting [2], 312 nM.

Consider “UGAUCUGGCGGAGGAUAUAUGCCAGUAAAACUGAUAGAAGGCCGUGAUAUAACAUGAGGAUCACCCAUGUGAGCUCCUUAGCGA”, for which the “apparent Kd” value is, setting by setting: under setting [1], 20.5 nM; under setting [2], 18.1 nM.

Take “GCAUAGUAAAAUGAUACCAGAGUCAAAACAGACAUGAGGAUCACCCAUGUGCAUAUACAACUCCCUUGGCAGCAUUAAAACGGGA”: the “apparent Kd” value is, setting by setting: under setting [7], 17.1 nM; under setting [8], 13 nM.

As for “CACUAUGAGGUCGAUACCAGUACUGAGUUGUACAUGAGGAUCACCCAUGUAAAUGUUCGCUACCCUUGGCAGCGAUAACAUUGCA”, the “apparent Kd” value worked out at 430 nM under setting [7] and 554 nM under setting [8].

As to “CGUGAUCGCAGAAAGGAUAUUUGGCCUGUAACAUGAGGAUCACCCAUGUUCAAAUGUGACUUACUAAAGAAGGUUCGAAGAUCCAA”, the “apparent Kd” value is, setting by setting: under setting [3], 7.23 nM; under setting [4], 7.11 nM.

With “AUAUAAUCAGGAUAUACAUGUUUCUUUAACACCGAGGCCGUACAUGAGGAUCACCCAUGUAGAAGGGAUUGCGG”, the “apparent Kd” value stood at 6.95 nM under setting [1] and 6.32 nM under setting [2].

With “CCCAGGAUUCAAGGAUAUCGCAAUGAACAUGAGGAUCACCCAUGUUUCUACCCCUCAGCGCACGGCGAGAAGGUGACUUUAGCG”, the “apparent Kd” value runs as follows: under setting [1], 12.8 nM; under setting [2], 12.3 nM.

Consider “GGUGUUACGUCGGCCGCCACUAUACUACAUGAGGAUCACCCAUGUCAUCCCUUCAAUUGGUAGCCUAGGACCGGGACAGAAUUCG”, for which the “apparent Kd” value runs as follows: under setting [9], 43.4 nM; under setting [10], 47.2 nM.

With “CGUAUACAUGAGGAUCACCCAUGUACUCCCGUGUAAGGCGAGAAGGAUAUGUUCCCGGCUACUUAACAGAAGGUCUUGGCGCUU”, the “apparent Kd” value worked out at 14.9 nM under setting [1] and 11.2 nM under setting [2].

In the case of “CUCGUUUAAGAGGAUAUUUCGUCCGCUCUCGGGAAAGAAGGCUUGACAUGAGGAUCACCCAUGUAUACGUUGGA”, the “apparent Kd” value is, setting by setting: under setting [1], 9.46 nM; under setting [2], 13.9 nM.

In the case of “GCCAAGCUCUAAGGAUAUGUUCACACCGGUGAGACAGAAGGUAGUAGUGUACUGCACAUGAGGAUCACCCAUGUAAACGGAUAA”, the “apparent Kd” value reads like this: under setting [3], 64.2 nM; under setting [4], 14.9 nM.

On to “AACAGAAGACAGGAUAUUACUUAACCAGUAUUGUAAGAAGGGUCGACAUGAGGAUCACCCAUGUGAUCAUACUG”, for which the “apparent Kd” value turned out to be 48.8 nM under setting [1] and 47 nM under setting [2].

As to “CCAGGUUGAAUAGGAUAUCGAGUCCGUCACAUGAGGAUCACCCAUGUAUGCCAAGCUAGAGCGUGCGAGAAGGAUUAGGCCAUC”, the “apparent Kd” value under setting [4] turned out to be 15.5 nM.

With “UAGUAGUAAGGAUAUGCGGCACCGACGCCUCCGAACCGCGGGCAGAAGGUACAUGAGGAUCACCCAUGUGGGUA”, the “apparent Kd” value under setting [1] was 169 nM and the “apparent Kd” value under setting [2] came to 116 nM.

Turning to “GUGGGCUAGGAGAAGGACGAUCGAAGCCAUAUCGUAGGAUAUCCAUUAAGAUCCCGGACAUGAGGAUCACCCAUGUGGUGAUAG”, the “apparent Kd” value runs as follows: under setting [1], 676 nM; under setting [2], 414 nM.

As to “ACGCGUUCACAGAAGGCCUACAAAAUUACAUUAGGAGGAUAUGUUACAUGAGGAUCACCCAUGUCAUGGCUGUGUCUCGGUAUC”, the “apparent Kd” value runs as follows: under setting [1], 30.8 nM; under setting [2], 41.4 nM.

On to “CGGCAGAAAGUGAGGAUAUCGGUUGUAUGAGGAGACGAGAAGGCACAUGAGGAUCACCCAUGUUAGUAGUCCAC”, for which the “apparent Kd” value reads like this: under setting [1], 9.54 nM; under setting [2], 8.8 nM.

For “AUAACACAUGAGGAUCACCCAUGUAAGGAUAUAGUAGCAAUGGAAAGAAAUCUAUCCUCUAGAAGGUACACGGC”, the “apparent Kd” value is, setting by setting: under setting [1], 18.5 nM; under setting [2], 15.3 nM.

Consider “GAUCUCCGCGAGAAGGCUGAGCGGUCACUAGCCAGAGGAUAUCGUCACGCGCAGGGAAAACAUGAGGAUCACCCAUGUGUAAGU”, for which the “apparent Kd” value was found to be 10.7 nM under setting [1] and 10.6 nM under setting [2].

As for “UGAAUACAUGAGGAUCACCCAUGUUACGACCUCACAGGAUAUCAGAUAAAGGCUCUCAUCUGAGAAGGGUGGCUCC”, the “apparent Kd” value under setting [3] was determined as 63.3 nM and the “apparent Kd” value under setting [4] was 38.8 nM.

For the sequence “GUGUGGCGCUCAGGAUAUAGAAGGUCGCUAGUUCUAGAAGGGAGCAACGAGGUACCACAUGAGGAUCACCCAUGUUUGGUUGAC”, the “apparent Kd” value is 15.4 nM under setting [1] and 13.3 nM under setting [2].

Regarding “AUACCACCUUCGGCCGCCACUAUGUAUGGGUUCCCAACGUUGAAGGACAUGAGGAUCACCCAUGUUAGGACCGGGAAAAGUGCCU”, the “apparent Kd” value by setting is: under setting [9], 87.9 nM; under setting [10], 161 nM.

As for “CCGAUAAUCAAACAUGAGGAUCACCCAUGUUCUGGACGGUUCGAGGAUAUGGCACAAGGUAUCUUCCAGAAGGCGAGCCGGUGA”, the “apparent Kd” value by setting is: under setting [3], 8.04 nM; under setting [4], 5.98 nM.

On to “GGACAAGAAGAGAAGGGCUUACCAAACCUCAACAUGAGGAUCACCCAUGUCAAAGUGGAAGCAUAGCAGGAUAUCUAACAGCGC”, for which the “apparent Kd” value is, setting by setting: under setting [1], 8.09 nM; under setting [2], 7.72 nM.

As for “UCGGUUUGUGCAGGAUAUGCUUACACCCUAGAGGCAGAAGGGCAUAUCACAUGAGGAUCACCCAUGUACAAUCGUCCAAGGGCA”, the “apparent Kd” value under setting [3] came to 29.8 nM and the “apparent Kd” value under setting [4] came out at 23.4 nM.

“UAGCGAUCUCGUUAAAGGAUCCCAUUUGAUACCAGAGAACUUUGCCUCCCUUGGCAGCAAGUGACAUGAGGAUCACCCAUGUUGA”: the “apparent Kd” value runs as follows: (designed as: OFF switch for theophylline, no ligand) 16.2 nM; (ligand present: theophylline, designed as: OFF switch for theophylline) 23.9 nM.

In the case of “AUUAACAUGAGGAUCACCCAUGUUUGUCUCCGAGGACCGGUACGGCCGCCACUCGCAGGUUGGAGUCGCUAUAUGGGCGUUCACU”, the “apparent Kd” value by setting is: under setting [5], 44.6 nM; under setting [6], 34.9 nM.

As for “CCUUUAGAUGUGAGGAUAUGUACUUGACUUUCAUGACAGAAGGCACAUGAGGAUCACCCAUGUAGUGUCAUUGG”, the “apparent Kd” value under setting [1] turned out to be 10.4 nM and the “apparent Kd” value under setting [2] worked out at 36.4 nM.

Regarding “GAACCCAAGGUGAGGAUAUUCGAAGCAACAAAAGGGAAGAAGGCACAUGAGGAUCACCCAUGUAAGAAAGAUAA”, the “apparent Kd” value reads like this: under setting [1], 8.35 nM; under setting [2], 9.52 nM.

In the case of “UCACUGUUAGGAUAUCUCAUAGCAGUAGGUCAGCUAUUUUGAGAGAAGGAACAUGAGGAUCACCCAUGUAAAUA”, the “apparent Kd” value runs as follows: under setting [1], 19.6 nM; under setting [2], 84.7 nM.

For “GAACAAUGCCUAGGAUAUCUUACGAUUGAAAACAGAGAAGGAGGGACCGAACAUGAGGAUCACCCAUGUAGAUGUGGGACGUGG”, the “apparent Kd” value under setting [1] was found to be 77.2 nM and the “apparent Kd” value under setting [2] was found to be 84.5 nM.

For “UCUCUUAAAGCAGGAUAUGAAAUCCACCAGGAAUCAGAAGGGCUCAACGUUACAUGAGGAUCACCCAUGUCCCUUAUGACAAUA”, the “apparent Kd” value by setting is: under setting [1], 7.83 nM; under setting [2], 9.35 nM.

As for “UUACUACAUGAGGAUCACCCAUGUGAAAAUUAAACGAAAAGUUAGGAUAUGAAUGGAAAUGCACCUCAGAAGGAACGCGACAAG”, the “apparent Kd” value under setting [3] was 18.4 nM and the “apparent Kd” value under setting [4] turned out to be 16.9 nM.

Consider “UAUACUACUGAGGAUAUCCAAUCCCAGAAACAAGGAGAAGGCAGUACAUGAGGAUCACCCAUGUUCCUCGACAU”, for which the “apparent Kd” value reads like this: under setting [1], 43.1 nM; under setting [2], 127 nM.

As to “AGAUUUGCAGGAUAUACCGGUACAAACAUGAGGAUCACCCAUGUAACGCAUGGUCAGUGAGUAGAAGGGCACGUAG”, the “apparent Kd” value under setting [1] was 31.4 nM and the “apparent Kd” value under setting [2] is 24 nM.

For the sequence “GGUUUUUCUGUUAGGAUAUUUCAUGACAGGCGAUGAAAGAAGGAACAUGAGGAUCACCCAUGUGUUUGAGAUAA”, the “apparent Kd” value amounted to 9.57 nM under setting [1] and 10.6 nM under setting [2].

With “GUCUGGAUGUAGGAUAUGUGUCCGUGCUAGGGUACAGAAGGACAGACAUGAGGAUCACCCAUGUGGAUCAACCG”, the “apparent Kd” value by setting is: under setting [1], 22.6 nM; under setting [2], 38.2 nM.

Take “GGAAUGUGAGGAUAUGUUAAGAAGGCGCGACGUUGGGAGACACAGAAGGCACAUGAGGAUCACCCAUGUUAUGA”: the “apparent Kd” value under setting [1] came out at 23.2 nM and the “apparent Kd” value under setting [2] is 31.1 nM.

In the case of “AAAACAUGAGGAUCACCCAUGUUGAUCAAACACCAGACCAAGAGAAGGAUCAGCACCGAGUGAUGAAAGGAUAUCUAUUAACGG”, the “apparent Kd” value came to 39.2 nM under setting [3] and 23.8 nM under setting [4].

On to “GUGCACAUGAGGAUCACCCAUGUCUGUGUAUUCCUGCUACCAGAGGAUAUGGCGUGCGUAGCUUACCAGAAGGCUGGUUGUAUC”, for which the “apparent Kd” value amounted to 30 nM under setting [1] and 13.4 nM under setting [2].

On to “UGUUACAUGAGGAUCACCCAUGUCAGAUGGUCUGGCUAUUACAGAAGGAAUAAAGAACGUCGAGAUUAGGAUAUGUGUAGAUGA”, for which the “apparent Kd” value is, setting by setting: under setting [3], 40.9 nM; under setting [4], 31.8 nM.
